Source: PubChem (Sanford-Burnham Center for Chemical Genomics)
Rows were chosen to be rich in hits. Some 1.5% of all compounds tested hit in one or more screens of this group.
C8 TRAIL sens – sensitizes caspase-8 expressing cells to TRAIL; NB7+C8 cells + TRAIL, ATPlite viability luminescence; inhibition (viability loss, TRAIL sensitization), % at 10 µM; actives 1% (n = 360,000); AID 624354;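 active = compounds causing at least 50% loss of cell viability in the single-dose screen, relative to plate controls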
FLuc stim CS – firefly luciferase counter-screen for stimulation assays. 200,000 tested, under 10 active. activation factor at 10 µM. P08659. AID 1027. ATPlite luciferase biochemical, luminescence, 10 min; 0 = ATP-free wells, 1 = DMSO control;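 active = luciferase activation factor, scaled between plate controls, of at least 2 with compound at 10 µM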
Target sequence (P08659 whole entry, looked up): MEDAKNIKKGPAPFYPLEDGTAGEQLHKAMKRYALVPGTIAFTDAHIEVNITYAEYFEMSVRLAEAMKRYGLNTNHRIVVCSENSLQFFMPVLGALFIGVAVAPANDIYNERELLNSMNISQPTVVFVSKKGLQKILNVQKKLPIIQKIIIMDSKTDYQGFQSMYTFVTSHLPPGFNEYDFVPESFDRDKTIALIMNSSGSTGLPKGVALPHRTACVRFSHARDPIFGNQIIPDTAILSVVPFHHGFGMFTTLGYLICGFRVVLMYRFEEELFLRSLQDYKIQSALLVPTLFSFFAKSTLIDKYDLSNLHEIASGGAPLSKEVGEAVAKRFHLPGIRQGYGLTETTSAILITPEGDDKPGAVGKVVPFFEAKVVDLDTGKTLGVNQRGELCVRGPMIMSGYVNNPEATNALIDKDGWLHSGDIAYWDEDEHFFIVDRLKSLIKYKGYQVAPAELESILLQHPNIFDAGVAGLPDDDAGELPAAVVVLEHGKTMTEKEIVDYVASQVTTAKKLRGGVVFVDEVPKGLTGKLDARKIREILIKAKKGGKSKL
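Material: luciferase plus luciferin reagent, cell-free. Medium: PBS buffer for ATP. Also added: ATP substrate, dispensed from a 10.24 µM working solution in PBS. Doses: test compounds dosed from 2 mM stocks in 100% DMSO. Incubation: 10 min post-reagent at room temperature. Technique: light output (luminescence). Read-out basis: luminescence gain marking luciferase activators.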
PPC-1+TRAIL kill – kills PPC-1 cancer cells in the presence of TRAIL | PPC-1 cells + TRAIL, ATPLite viability luminescence | actives 0.41% (n = 220,000) | cell killing (% activity), % at 4 µM or 5 µM;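 active = cell killing above 50% in the first pass at 4 µM, then a duplicate retest at 5 µM averaging 50% or more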;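 also: plate controls were cells with TRAIL plus DMSO for no effect and medium-only wells lacking cells for full effect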
FLuc inhib CS – inhibits firefly luciferase, flagging false hits in luciferase inhibition screens; P08659; ATPLite firefly luciferase biochemical luminescence, 10 min; inhibition, % at 10 µM; actives 1.5% (n = 200,000);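 active = inhibition above about 50% when tested at 10 µM, limit read from the data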
PPC1 cytotox – kills PPC-1 cells; actives 50% (n = 1,200); cytotoxicity, % at 5 µM; AID 1447; shares compounds with PPC-1+TRAIL kill; PPC-1 viability, ATPlite luminescence, overnight;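 active = reconfirmed compounds whose average cytotoxicity reaches 50% or more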;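 also: 0% = DMSO-treated cells and 100% = wells holding medium but no cells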
An asterisk follows results filed as active; · = no result given.

SMILES	C8 TRAIL sens	FLuc stim CS	PPC-1+TRAIL kill	FLuc inhib CS	PPC1 cytotox
COC(=O)c1cccc(S(=O)(=O)N2CCC(n3nnc4cc(F)ccc43)CC2)c1	-1	1	10	-1	24
COC(=O)C(=O)/C=C(\O)c1c(C)cc(C)cc1C	2	·	-9	·	·
O=C1C(Cl)=C(Nc2ccc(O)cc2)C(=O)c2ccccc21	89*	·	29	·	30
NC(=O)c1ccccc1NC(=O)/C=C/c1ccc(Cl)cc1	68*	0.2	56*	80*	57*
Cc1ccccc1OCc1nnc(SCC(=O)Nc2ccc3nc(SCC(=O)NC(C)(C)C)sc3c2)n1C	18	1	-15	-3	-13
CCOC(=O)CNc1c(-c2ccc(O)cc2)nc2ccc(Cl)cn12	4	0.9	-10	10	-14
O=C(Nc1nc(=O)c2ccccc2s1)c1ccccc1	34	0.4	26	60*	33
Cc1ccc(C(=O)Nc2ccc3c(c2)CCC3)cc1	79*	0.1	52*	90*	53*
CCN(CC)S(=O)(=O)c1cccc(C(=O)NCC2(N3CCOCC3)CCCCC2)c1	-13	·	·	·	·
Cc1cc(C(=O)N2CCC2(C)C(=O)Nc2cccc3ccccc23)nn1C (configuration not stated)	-12	·	·	·	·
C/C(=N\NC(=O)c1cc(-c2cccc(OC(C)C)c2)nc2ccccc12)c1cccnc1	37	·	·	·	·
O=C(Nc1ccc2[nH]ccc2c1)c1ccccc1	84*	·	81*	·	73*
Fc1ccc(NC(=S)Nc2cccc3cnccc23)cc1	-2	1	4	0	-3
COc1cccc(/C=C2\Oc3cc(OCC(=O)N4CCC[C@H]4C(=O)O)ccc3C2=O)c1	9	·	·	·	·
Cc1ccc(C(=O)O/N=C/c2c(N3CCOCC3)n(C)c3ccccc23)cc1	-3	1	40	-2	19
CN1C2C(Br)CCCCN2c2ccc(F)cc2S1(=O)=O (configuration not stated)	-10	·	·	·	·
Cc1cccc(/C=N/Nc2ccc3ccccc3n2)c1	85*	0.1	71*	91*	72*
CC(C)Cc1ccc(CN2CCCC(NC(=O)c3cccc(-n4cnnc4)c3)C2)cc1 (configuration not stated)	9	·	·	·	·
Nc1nc(Nc2cccc(F)c2)nc2ccccc12	27	0.4	28	57*	29
COc1ccc2nc(Nc3ccccc3OC)sc2c1	69*	0.1	61*	87*	57*
O=C1c2cccc3c([N+](=O)[O-])ccc(c23)C(=O)N1Cc1cccnc1	2	1.1	26	-5	14
Fc1ccc(-c2nnc(NC3=NCCCCC3)o2)cc1	75*	0.1	66*	87*	64*
CN(C)c1ccc(-c2ccncc2)cc1	·	1	22	2	·
CCCCNC(=O)C1(C)CCC(=O)N1c1cc(C(C)(C)C)nn1C (configuration not stated)	-5	·	·	·	·
CC1(NC(=O)C2CCCCC2)CCS(=O)(=O)C1 (configuration not stated)	2	1	-2	-1	·
SMILES	C8 TRAIL sens	FLuc stim CS	PPC-1+TRAIL kill	FLuc inhib CS	PPC1 cytotox
Cc1cccc(C)c1NC(=O)Cn1cc(C=O)c2ccccc21	19	·	·	·	·
CCCCN(C)C(=O)c1cc2cc3ccc(OC)cc3nc2s1	68*	0.2	37	85*	36
CCOC(=O)N1CCN(S(=O)(=O)c2ccc(OCC(=O)OC)cc2)CC1	-15	1.1	-2	-8	3
CCCCCCCCCCCCCCCCn1cc[n+](CC(C)=O)c1	34	1	26	-5	15
COc1cc(NC(=O)c2ccc(F)cc2)c(OC)cc1Cl	-20	1.1	19	-6	·
CN1CCN(C(=O)CNc2ccc(C(F)(F)F)cc2[N+](=O)[O-])CC1	2	1	-20	-4	·
CC(=NOC(=O)c1ccc(F)cc1)c1nccs1	-24	·	·	·	·
O=C(CSc1ccc(Cl)cc1)N1CCOCC1	-4	1	1	-1	5
CC1(C)CC(N2CCN(CCO)CC2)=CC(=S)N1	2	·	4	·	·
Nc1nc2ccccc2n1C(=O)c1ccc(F)cc1	81*	0.1	50*	91*	50
O=C(NC1CCCCC1)C(c1ccccc1)N(Cc1ccc2c(c1)OCO2)C(=O)c1cnsn1 (configuration not stated)	15	1	1	-4	8
O=C(Nc1cccnc1)c1ccc(F)cc1	7	1	8	-2	·
Cc1cc2nc3c(c(=O)n2[nH]1)CCCC3	-18	1.1	-1	-6	·
CCCCN1C(=O)C(NC(C)=O)c2cc(Br)ccc21 (configuration not stated)	10	1	0	1	-14
Cc1cc(NC(c2ccc(Cl)cc2)c2ccc3cccnc3c2O)no1 (configuration not stated)	18	1.1	39	-10	36
Oc1ccc(N=Nc2ccc3c(c2)OCCO3)c(O)c1	72*	·	65*	·	66*
Cc1ccc(CSc2nc3ccncc3[nH]2)cc1	93*	0	97*	98*	97*
Cc1ccc(C(=O)CSc2ncnc3ccccc23)o1	4	0.7	2	27	·
CN(C)c1ccc(Nc2nc(-c3cccnc3)cs2)cc1	67*	0.2	70*	78*	68*
CC1CCCCC1NC(=O)c1ccc(NC2=NC3CS(=O)(=O)CC3S2)cc1 (configuration not stated)	-8	·	·	·	·
CCOc1ccc(-c2ccc(SCC(=O)NCC3CCCO3)nn2)cc1 (configuration not stated)	52*	0.3	26	72*	35
COc1ccccc1C(=O)O/N=C(\N)c1ccccn1	26	·	34	·	·
CC(=O)c1nn(-c2cccc(Br)c2)cc1C(=O)c1ccccc1	-2	1.1	2	-6	4
Cc1cc(C)c2c(N)c(C(=O)Nc3nccs3)sc2n1	81*	0.1	82*	94*	81*
O=C(Nc1ccc2c(c1)nc1n2CCSC1)c1ccccc1	62*	0.2	57*	80*	49
SMILES	C8 TRAIL sens	FLuc stim CS	PPC-1+TRAIL kill	FLuc inhib CS	PPC1 cytotox
O=C(COC(=O)CCc1ccc(S(=O)(=O)N2CCOCC2)cc1)NCc1ccc(Cl)cc1	1	1	8	-5	·
COc1cccc(NC(=O)NC(C)C2CC3CCC2C3)c1 (configuration not stated)	2	1.1	6	-6	·
CCOc1ccc(-c2nnc(-c3cccs3)o2)cc1OCC	-8	1	11	4	·
CCOC(=O)N1CCN(C(=O)c2cc(-c3ccc(OCC)cc3)nc3ccccc23)CC1	89*	0.1	82*	92*	83*
Nc1nc(=O)n(C2CCC(CO)O2)cc1F (configuration not stated)	-2	·	·	·	·
CN(C)c1ccc(/C=C2\c3ccccc3C(=O)N2c2ccccc2)cn1	-9	·	·	·	·
Cc1ccsc1/C=N/NC(=O)c1ccc2c(c1)OCCO2	76*	·	54*	·	63*
COCCn1nnnc1C(c1cc2ccc(OC)cc2[nH]c1=O)N1CCN(C2CCCCC2)CC1 (configuration not stated)	2	1	-20	-3	0
Cc1cc(C)cc(NC(=O)c2ccc(N3C(=O)C4CCCCC4C3=O)cc2)c1 (configuration not stated)	1	·	·	·	·
CC(=O)N(C)C1=C(N2CCOCC2)C(=O)c2ccccc2C1=O	90*	1	24	1	27
